# Results published in ChEMBL document CHEMBL4818983, “Structure-activity relationship and hypoglycemic activity of tricyclic matrines with advantage of treating diabetic nephropathy” (Eur J Med Chem, 2020).
# The source made the active and inactive calls. The rule behind the calls is not given here.
# Key:
# Mus musculus [1] = assay: Antidiabetic activity in KK-Ay mouse assessed as effect on cholesterol level at 100 mg/kg, po for 24 hrs by ELISA (reference value: 7.38 +/- 1.03 mM); assay type: functional
# Mus musculus [2] = assay: Antidiabetic activity in KK-Ay mouse assessed as effect on BUN level at 50 mg/kg, po for 24 hrs by ELISA (reference value: 12.8 +/- 2.97 mM); assay type: functional
# [3] = Effect on high fat diet-fed KK-Ay mouse model of obesity and diabetes assessed as water intake at 50 mg/kg, po (reference value: 21.2 +/- 4.17 ml/day); assay type: ADME, organism-based; conditions: in vivo
# How it was run: (§1)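 KK-Ay mice on lipogenic diet, with C57BL/6J mice as normal controls, dosed orally at 50 or 100 mg/kg (test) or 5 mg/kg (RGZ). Food intake (g/day), water intake (mL/day) and body weight recorded before and after treatment; body weight gain calculated. Mean±SD, 8-9 mice per group.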
# [4] = Acute toxicity in po dosed Kunming mouse administered as single dose measured for 7 days; assay type: organism-based; conditions: in vivo, time 7 day
# How it was run: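 Kunming mice each received one oral dose at 250, 500, 750 or 1000 mg·kg^-1 and were closely monitored for 7 days. The median lethal dose (LD50) was estimated from this single-dose experiment.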
# [5] = Acute toxicity in Kunming mouse assessed as effect on blood BUN level at 250 to 1000 mg/kg, po administered as single dose measured for 7 days; assay type: organism-based; conditions: in vivo, 168 h, dose 250-1000 mg/kg, time 7 day
# How it was run: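 Kunming mice each received one oral dose at 250, 500, 750 or 1000 mg·kg^-1 and were closely monitored for 7 days. At the end, blood was sampled and GOT, GPT, BUN and CRE were measured […] as liver and kidney function markers.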
# Mus musculus [6] = assay: Antidiabetic activity in KK-Ay mouse assessed as effect on HOMA-IR level at 100 mg/kg, […] by ELISA (reference value: 137 +/- 18.4); assay type: functional
# Mus musculus [7] = assay: Anti-diabetic activity in overnight fasted diabetic KK-Ay mouse assessed as reduction in blood glucose AUC at 50 to 100 mg/kg, po measured after 35 days by oral glucose tolerance test; assay type: functional, organism-based; conditions: dose 50-100 mg/kg, time 35.0 day
# How it was run: (§2)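 KK-Ay mice orally treated with 50 or 100 mg/kg compound or 5 mg/kg rosiglitazone, C57BL/6J as normal controls. After 35 days of treatment, oral glucose tolerance test and insulin tolerance test run. Blood glucose plotted against time, AUC calculated. Mean ± SD, 8-9 mice per group.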
# Mus musculus [8] = assay: Anti-diabetic activity in high fat diet-fed KK-Ay mouse model of obesity and diabetes assessed as reduction in microalbumin level in urine at 50 to 100 mg/kg, po measured after 24 hrs; assay type: functional, organism-based; conditions: dose 50-100 mg/kg
# How it was run: (§3)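 Before study end, 24-h urine collected from C57BL/6J controls and KK-Ay mice (untreated, oral 50 or 100 mg/kg compound, or 5 mg/kg rosiglitazone). Volume, glucose, total protein and microalbumin measured by kits. Mean ± SD, 8-9 mice per group, vs C57BL/6J or untreated KK-Ay.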
# [9] = Effect on high fat diet-fed KK-Ay mouse model of obesity and diabetes assessed as food intake at 100 mg/kg, po (reference value: 5.67 +/- 0.55 g/day); assay type: ADME, organism-based; conditions: in vivo; how it was run: as §1
# L6 [10] = assay: Increase in glucose consumption in rat L6 cells at 10 to 40 uM measured after 24 hrs; assay type: functional, cell-based; conditions: dose 10-40 µM
# How it was run: (§4)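 L6 myotubes treated with DMSO, compound or RGZ (20 μM) at the indicated concentrations for 24 h. Culture supernatants assayed for glucose consumption and lactate release; lysed cells assayed for ATP, normalized to protein. Mean ± SD of 3 independent experiments vs DMSO.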
# Mus musculus [11] = assay: Antidiabetic activity in KK-Ay mouse assessed as effect on cholesterol level at 50 mg/kg, […] by ELISA (reference value: 7.38 +/- 1.03 mM); assay type: functional
# [12] = Effect on high fat diet-fed KK-Ay mouse model of obesity and diabetes assessed as total body weight gain at 100 mg/kg, po (reference value: 43.5 +/- 5.24 g); assay type: ADME, organism-based; conditions: in vivo; how it was run: as §1
# Mus musculus [13] = assay: Antidiabetic activity in KK-Ay mouse assessed as reduction in fasting blood glucose level at 50 mg/kg, po for 50 days by glucose oxidase method (reference value: 13.2 +/- 2.51 mM); assay type: functional; conditions: time 50 day
# How it was run: (§5)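 Lipogenic-diet KK-Ay mice given 50 or 100 mg/kg compound or 5 mg/kg rosiglitazone orally for 50 days, C57BL/6J as normal controls. Fasting blood glucose, glycosylated haemoglobin, AGE, insulin, HOMA-IR, cholesterol, LDL-c, TG, serum creatinine and BUN determined. Mean ± SD, 8-9 mice per group.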
# [14] = Cytotoxicity against human HepG2 cells after 24 hrs by MTT assay; assay type: cell-based
# How it was run: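 HepG2 cells exposed to compound; cell growth measured; CC50 derived from the concentration–growth relationship.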
# Mus musculus [15] = assay: Anti-diabetic activity in high fat diet-fed KK-Ay mouse model of obesity and diabetes assessed as improved pathological changes in pancreas at 50 to 100 mg/kg, po by hematoxylin and eosin staining based histopathological analysis; assay type: functional, organism-based; conditions: dose 50-100 mg/kg
# How it was run: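 Mice sacrificed at study end, with KK-Ay given 50 or 100 mg/kg compound or 5 mg/kg rosiglitazone orally and C57BL/6J as normal controls. Kidney and pancreas sections H&E stained, imaged at 200×, pathological changes scored. Mean ± SD of 8-9 mice per group.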
# [16] = Effect on high fat diet-fed KK-Ay mouse model of obesity and diabetes assessed as total body weight gain at 50 mg/kg, po (reference value: 43.5 +/- 5.24 g); assay type: ADME, organism-based; conditions: in vivo; how it was run: as §1
# Mus musculus [17] = organism: Mus musculus; assay: Anti-diabetic activity in high fat diet-fed C57BL/6J mouse model of obesity and diabetes assessed as reduction in urine glucose level measured after 24 hrs; assay type: functional, organism-based; how it was run: as §3
# L6 [18] = assay: Induction of glycolysis in rat L6 cells assessed as reduction in cellular ATP production at 10 to 40 uM measured after 24 hrs; assay type: functional, cell-based; conditions: dose 10-40 µM; how it was run: as §4
# Mus musculus [19] = assay: Antidiabetic activity in KK-Ay mouse assessed as effect on glycosylated haemoglobin level at 100 mg/kg, po for 50 days by glucose oxidase method (reference value: 8.74 +/- 1.08%); assay type: functional; conditions: time 50 day; how it was run: as §5
# Mus musculus [20] = assay: Anti-diabetic activity in overnight fasted diabetic KK-Ay mouse assessed as reduction in blood glucose AUC at 5 mg/kg, po […] measured after 35 days by oral glucose tolerance test; assay type: functional, organism-based; how it was run: as §2
# [21] = Effect on high fat diet-fed po dosed C57BL/6J mouse model of obesity and diabetes assessed as total body weight gain; assay type: organism-based; conditions: in vivo
# HepG2 = assay: Induction of glycolysis in human HepG2 cells assessed as reduction in cellular ATP production at 10 to 40 uM measured after 24 hrs; assay type: functional, cell-based; conditions: dose 10-40 µM
# How it was run: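 HepG2 cells treated 24 h at the indicated concentrations; RGZ as reference. Supernatants used for glucose consumption and lactate release; lysed cells used for ATP, normalized to protein content. Mean ± SD of 3 or 4 separate experiments; compared with DMSO.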
# Mus musculus [22] = assay: Antidiabetic activity in KK-Ay mouse assessed as effect on AGE level at 50 mg/kg, po for 24 hrs by ELISA (Rvb 2.85 +/- 0.92 ug/ml); assay type: functional
compound,measurement,setting,value
CCCC[C@@H]1[C@H]2CCCN3CCC[C@@H](CN1S(=O)(=O)c1ccc(C(F)(F)F)cc1)[C@@H]23,Activity,Mus musculus [1],5.55 mM
same,Activity,Mus musculus [2],12.7 mM
same,Activity,[3],13.8 mL/day
same,LD50 at 168 h,[4],1000 mg/kg
same,Activity,[5],Non-Toxic
same,Activity,Mus musculus [6],46.5
same,Activity,Mus musculus [7],Active
same,Activity,Mus musculus [8],Active
same,Activity,[9],5.28 g/day
same,Activity,L6 [10],Dose-Dependent Effect
same,Activity,Mus musculus [11],7.05 mM
same,Activity,[12],2.53 g
same,Activity,Mus musculus [13],9.44 mM
same,CC50 at 24 h,[14],642 µM
same,Activity,Mus musculus [15],Active
same,Activity,[16],3.52 g
same,Activity,Mus musculus [17],Active
same,Activity,L6 [18],Active
same,Activity,Mus musculus [19],6.75%
same,Activity,Mus musculus [20],Active
same,Activity,[21],3.42 g
same,Activity,HepG2,Dose-Dependent Effect
same,Activity,Mus musculus [22],1.59 µg/mL
